ChEMBL document CHEMBL3739254, “Synthesis of apoptotic chalcone analogues in HepG2 human hepatocellular carcinoma cells” (Bioorg Med Chem Lett, 2015)
Calls of active or inactive are those of the source. No cut-off for these calls is given here.

Legend:
HepG2 [1] = assay: Cytotoxicity against human HepG2 cells assessed as cell viability at 5 to 100 uM after 24 hrs by MTT assay relative to control; assay type: functional, cell-based
Procedure, shortened: (§1)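 HepG2 cells kept in DMEM with 10% FBS and penicillin/streptomycin at 37 °C under 5% CO2. Cells were exposed for 24 h to chalcone analogues at various concentrations, up to 100 µM, and viability was then read by MTT assay.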

HepG2 [2] = assay: Induction of apoptosis in human HepG2 cells assessed as early apoptotic cells at 50 uM by annexin V-FITC/propidium iodide staining-based flow cytometric analysis (reference value: 1.9 +/- 0.5%); assay type: functional
HepG2 [3] = assay: Cytotoxicity against human HepG2 cells assessed as cell viability at 5 to 100 uM after 24 hrs by MTT assay; assay type: functional; procedure, shortened: as §1
HepG2 [4] = assay: Cytotoxicity against human HepG2 cells assessed as cell viability after 24 hrs by MTT assay; assay type: functional, cell-based; conditions: HepG2, 24 h; procedure, shortened: as §1
HepG2 [5] = assay: Induction of apoptosis in human HepG2 cells assessed as increase in Bax/Bcl2 ratio at 25 to 50 uM after 24 hrs by Western blot analysis; assay type: functional, cell-based
Procedure, shortened: (§2)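 HepG2 cells were grown in 60 mm dishes and treated at 25 and 50 µM for 24 h. Whole-cell extracts were made in RIPA buffer with 1× protease inhibitor cocktail and 1 mM PMSF. Lysates (20 µg) were run on SDS–PAGE and transferred to PVDF. Blots were probed with epitope-specific antibodies against GAPDH and the target proteins and detected by ECL.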

HepG2 [6] = assay: Induction of apoptosis in human HepG2 cells assessed as early apoptotic cells at 25 uM by annexin V-FITC/propidium iodide staining-based flow cytometric analysis (reference value: 1.9 +/- 0.5%); assay type: functional
HepG2 [7] = assay: Cytotoxicity against human HepG2 cells assessed as cell viability at 50 uM after 24 hrs by MTT assay; assay type: functional; conditions: HepG2, 24 h, read-out: GI; procedure, shortened: as §1
HepG2 [8] = assay: Cytotoxicity against human HepG2 cells assessed as cell viability at 100 uM after 24 hrs by MTT assay; assay type: functional; conditions: HepG2, 24 h, read-out: GI; procedure, shortened: as §1
HepG2 [9] = assay: Induction of apoptosis in human HepG2 cells assessed as cleavage of PARP at 25 to 50 uM after 24 hrs by Western blot analysis; assay type: functional, cell-based; procedure, shortened: as §2
HepG2 [10] = assay: Induction of apoptosis in human HepG2 cells assessed as cell shrinking at 25 to 50 uM by phase contrast microscopic analysis; assay type: functional, cell-based
HepG2 [11] = assay: Induction of apoptosis in human HepG2 cells assessed as progressive condensation at 25 to 50 uM by phase contrast microscopic analysis; assay type: functional, cell-based
HepG2 [12] = assay: Induction of apoptosis in human HepG2 cells assessed as cleavage of caspase-9 at 25 to 50 uM after 24 hrs by Western blot analysis; assay type: functional, cell-based; procedure, shortened: as §2
HepG2 [13] = assay: Induction of apoptosis in human HepG2 cells assessed as karyorrhexis at 25 to 50 uM by phase contrast microscopic analysis; assay type: functional, cell-based
HepG2 [14] = assay: Induction of apoptosis in human HepG2 cells assessed as cleavage of caspase-3 at 25 to 50 uM after 24 hrs by Western blot analysis; assay type: functional, cell-based; procedure, shortened: as §2
HepG2 [15] = assay: Induction of apoptosis in human HepG2 cells assessed as cleavage of caspase-8 at 25 to 50 uM after 24 hrs by Western blot analysis; assay type: functional, cell-based; procedure, shortened: as §2
LLC-PK1 = assay: Cytotoxicity against porcine LLC-PK1 cells assessed as cell viability after 24 hrs by MTT assay; assay type: cell-based; conditions: Sus scrofa, LLC-PK1, 24 h

**Q.** Which “growth inhibition (GI)” value (HepG2 [1]) does the source give for `O=C(/C=C/c1ccc2ccccc2c1)c1ccc(Cl)cc1` here?
**A.** Its value is “inactive”.

**Q.** For `CCn1c2ccccc2c2cc(/C=C/C(=O)c3ccc(Cl)cc3)ccc21`, which “growth inhibition (GI)” value (HepG2 [1]) is on record?
**A.** Its value is “inactive”.

**Q.** `COc1cccc(C(=O)/C=C/c2cc(OC)c(Br)c(OC)c2)c1` was tested. Which Activity (HepG2 [2]) did it give?
**A.** The Activity was 31.2%.

**Q.** What about the “growth inhibition (GI)” value (HepG2 [3]) of the same compound?
**A.** The value was over 50%.

**Q.** And the IC50 (HepG2 [4])?
**A.** Its IC50 is 26 µM.

**Q.** And the Activity (HepG2 [5])?
**A.** Its Activity is “Active”.

**Q.** And the Activity (HepG2 [6])?
**A.** The Activity was 8.5%.

**Q.** And the inhibition of growth at 50 µM (HepG2 [7])?
**A.** Its inhibition of growth at 50 µM is at most 91%.

**Q.** And the inhibition of growth at 100 µM (HepG2 [8])?
**A.** The inhibition of growth at 100 µM was 98%.

**Q.** And the Activity (HepG2 [9])?
**A.** Its Activity is “Active”.

**Q.** What about the Activity (HepG2 [10]) of the same compound?
**A.** Its Activity is “Active”.

**Q.** What about the Activity (HepG2 [11]) of the same compound?
**A.** Its Activity is “Active”.

**Q.** And the Activity (HepG2 [12])?
**A.** The Activity was “inactive”.

**Q.** And the Activity (HepG2 [13])?
**A.** The Activity was “Active”.

**Q.** What about the Activity (HepG2 [14]) of the same compound?
**A.** Its Activity is “Active”.

**Q.** What about the Activity (HepG2 [15]) of the same compound?
**A.** Its Activity is “Active”.

**Q.** What about the IC50 (LLC-PK1) of the same compound?
**A.** Its IC50 is 83 µM.

**Q.** Which “growth inhibition (GI)” value (HepG2 [1]) does the source give for `O=C(/C=C/c1ccc2ccccc2c1)c1ccc(Br)cc1` here?
**A.** The value was “inactive”.

**Q.** Which “growth inhibition (GI)” value (HepG2 [1]) does the source give for `O=C(/C=C/c1ccc(-c2ccccc2)cc1)c1ccc(Cl)cc1` here?
**A.** The value was “inactive”.

**Q.** Which “growth inhibition (GI)” value (HepG2 [3]) does the source give for `COc1cc(/C=C/C(=O)c2ccc(Br)cc2)cc(OC)c1Br` here?
**A.** The value was over 50%.

**Q.** `CCn1c2ccccc2c2cc(/C=C/C(=O)c3ccc(OC)c(OC)c3)ccc21` was tested. Which “growth inhibition (GI)” value (HepG2 [1]) did it give?
**A.** Its value is “inactive”.

**Q.** For `COc1ccc(C(=O)/C=C/c2ccc(-c3ccccc3)cc2)cc1OC`, which “growth inhibition (GI)” value (HepG2 [1]) is on record?
**A.** Its value is “inactive”.
